Measured values collected from several papers.
Target: Cytoplasmic tyrosine-protein kinase BMX (BMX, Homo sapiens, UniProt P51813)
Observed: enzyme activity
Action: inhibitor
Sequence (P51813 1-675, as in one of the studies): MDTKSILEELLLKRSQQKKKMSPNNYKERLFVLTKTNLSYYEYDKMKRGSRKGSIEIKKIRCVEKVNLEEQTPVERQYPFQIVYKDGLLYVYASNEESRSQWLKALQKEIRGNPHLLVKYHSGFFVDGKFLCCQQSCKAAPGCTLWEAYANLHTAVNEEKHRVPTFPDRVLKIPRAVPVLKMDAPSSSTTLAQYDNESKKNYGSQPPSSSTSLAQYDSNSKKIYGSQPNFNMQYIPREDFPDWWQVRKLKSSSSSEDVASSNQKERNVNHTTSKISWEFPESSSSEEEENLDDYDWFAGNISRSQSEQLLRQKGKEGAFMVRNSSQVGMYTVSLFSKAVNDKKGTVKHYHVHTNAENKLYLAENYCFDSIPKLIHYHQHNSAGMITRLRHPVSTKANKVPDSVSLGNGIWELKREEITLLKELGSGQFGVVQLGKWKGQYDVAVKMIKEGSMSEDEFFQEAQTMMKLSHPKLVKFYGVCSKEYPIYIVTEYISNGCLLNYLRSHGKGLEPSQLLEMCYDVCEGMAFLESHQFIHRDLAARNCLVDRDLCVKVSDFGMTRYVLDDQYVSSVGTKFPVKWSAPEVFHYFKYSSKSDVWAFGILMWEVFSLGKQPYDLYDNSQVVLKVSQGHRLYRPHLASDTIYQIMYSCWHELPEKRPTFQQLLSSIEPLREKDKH

| Structure (SMILES) | assay | conditions | remaining activity [%] |
| --- | --- | --- | --- |
| O=C(Nc1cnn(-c2csc(C(=O)NC3COC3)c2)c1)Nc1c(F)cccc1Cl |  | 5 µM | 96.8 |
| CCN(CC)c1ccc(C2=NNC(=O)CC2C)cc1[N+](=O)[O-] (stereo not drawn) |  | 10 µM | 96 |
| Cc1sc(C(=O)NC2COC2)cc1-n1cc(NC(=O)Nc2c(F)cccc2Cl)cn1 |  | 10 µM | 92.9 |
| Cc1cnc(NC2CCOCC2)nc1-n1cnc(C(=O)NC(CN)c2cc(F)cc(Cl)c2)c1 (stereo not drawn) | radiometric | 1 µM | 117 |
| CC(C)(C)c1nc2c(s1)c1nc(N)ncc1c1ccc(NS(=O)(=O)c3c(F)cccc3F)c(F)c12 | radiometric | 1 µM | 87 |
| COc1cc(Cl)c(C(=O)N[C@@H](CN[C@H]2CC[C@@H](N)CC2)Cc2ccc(C#N)cc2)cc1-c1ccc(CN[C@H](C)c2ccc(C)cc2)o1 |  | 1 µM | 72 |
| CC(C)(C)c1nc(-c2cccc(NS(=O)(=O)c3c(F)cccc3F)c2F)c(-c2ccnc(N)n2)s1 | radiometric | 1 µM | 75 |
| COc1cc2ncc(-c3ccccc3)nc2cc1OC |  | 0.5 µM | 92.2 |
| CCCOc1ccc(OC)c(F)c1C(=O)c1ccc(C(=O)N[C@@H]2CNC[C@H]2NC(=O)c2ccc3[nH]ncc3c2)cc1 |  | 10 µM | 87 |
| CCN(CC)CCNC(=O)c1c(C)[nH]c(/C=C2\C(=O)Nc3ccc(Cl)cc32)c1C |  | 0.5 µM | 99.3 |
| Nc1ncnc2occ(-c3ccc(NC(=O)Nc4cc(C(F)(F)F)ccc4F)cc3)c12 |  | 20 µM | 0.5 |
| COc1ccc(C(=O)Nc2sc3c(c2C(N)=O)CCCC3)cc1OC |  | 0.5 µM | 89.8 |
| CC(C)(O)[C@H]1CC[C@H](Nc2ccc3ncc(-c4cccc(C(F)(F)F)c4)n3n2)CC1 |  | 1 µM | 71.5 |
| O=C(O)c1ccc2c3c1cccc3c(=O)n1c3ccccc3nc21 |  | 0.5 µM | 96.4 |
| Cc1ccc(C(=O)Nc2ccc(CN3CCN(C)CC3)c(C(F)(F)F)c2)cc1C#Cc1cnc2cccnn12 |  | 23.5 nM | 47 |
